Compound activity from PubChem BioAssay.
Diaphorase inh: counter-screen for diaphorase-based assays: diaphorase inhibitors and chemical oxidizers | diaphorase resazurin-to-resorufin fluorescence, NADH, 16 min; bacterial (C. kluyveri) enzyme, not human | inhibition, % at 20 µM | 190,000 tested, 0.69% active;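 active = primary screen inhibition at 20 µM above a set limit, cut at about 50% in these data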;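 also: plate controls were DMSO with full reaction for no effect and wells lacking NADH for full effect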
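Test system: diaphorase enzyme from Clostridium kluyveri; amount: diaphorase at 0.14 U/mL in enzyme working solution; detection: fluorescence of resorufin formed from resazurin, Ex 544/Em 590 nm; times: reaction incubation of 16 min at room temperature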
L major viab: Leishmania major promastigote growth inhibition. 200,000 tested, 9% active. Leishmania major promastigotes, resazurin fluorescence viability. inhibition, % at 10 µM;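 also: promastigotes grown with compound for 44 hours at 28 °C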
Diaphorase act: counter-screen for diaphorase-based assays: diaphorase activators and chemical reducers; Diaphorase/resazurin coupled assay, resorufin fluorescence, 16 min; stronger effect = higher value; 1 = vehicle wells, 0 = NADH-free wells; activation factor at 20 µM; 190,000 tested, 0.005% active;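 active = diaphorase activity raised at least twofold by the compound at 20 µM; inactive = activation factor below 2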
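Material: purified diaphorase enzyme from Clostridium kluyveri / Medium: HEPES pH 7.4 buffer with MgCl2 and Tween 20 / Schedule: enzyme reaction of 16 min at room temperature / Measured by: resorufin fluorescence, excitation 544 nm, emission 590 nm / Evaluation: rise in resorufin formation, marking diaphorase activation or chemical reduction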
G6PDH counter: inhibits Leuconostoc G6PDH, flagging false hits in G6PDH-based assays. Purified L. mesenteroides G6PDH, diaphorase/resazurin coupled fluorescence, 45 min. 200,000 tested, 0.12% active. AID 1020. inhibition, % at 5 µM
WT yeast gro inh: growth inhibition of WT yeast, mitochondrial fusion screen; 190,000 tested, 2.1% active; inhibition, % at 10 µM; AID 1362; mitochondrial fusion phenotypic screen, WT strain; in the data active = inhibition above about 58%; tested in S. cerevisiae
Active calls of the source: *. Sampled rows, rich in hits. Any-hit rate of the full collection: about 11%. Rule as the data show it, unless noted: active = inhibition above about 50%; inactive = the rest.

SMILES | Diaphorase inh | L major viab | Diaphorase act | G6PDH counter | WT yeast gro inh
O=C(NC1=NC2CCCCC2N1)c1ccccc1 (centres undefined) | 0 | 12 | 1 | 14 | -15
CCC(C)NC(=O)CSc1nc2ccccc2c(=O)n1Cc1ccc(OC)cc1 (centres undefined) | -1 | 55* | 1 | 9 | 1
O=C(COC(=O)c1ccccc1C(=O)c1ccc(Cl)c([N+](=O)[O-])c1)NC1CCCCCC1 | -1 | -3 | 1 | 6 | 78*
COCCCn1c(N)c(-c2nc3ccccc3n2C)c2nc3ccccc3nc21 | 11 | 37 | 0.9 | 10 | 19
Cc1ccccc1Nc1nc(NCc2ccco2)c2ccccc2n1 | 2 | 100* | 1 | 16 | 79*
Cc1ccc(C(=O)NC(=S)NCC(=O)c2ccccc2)cc1 | 16 | 0 | 0.8 | 5 | 61*
O=C(N/N=C/c1ccc(N2CCOCC2)cc1)c1cccs1 | 5 | 0 | 1 | 8 | 4
CS(=O)(=O)N1CCC(C(=O)Nc2ccc(Cl)c(Cl)c2)CC1 | -8 | 11 | 1.1 | 12 | -7
CC1=C(C(=O)OC(C)C)C(c2cccnc2)C2=C(CC(C)(C)CC2=O)N1 (centres undefined) | 2 | 92* | 1 | 9 | -3
CC1(C)Cc2c(ccc3ccccc23)/C(=C/C(=O)N2CCCCC2)N1 | 8 | 18 | 0.9 | 1 | 56
Cc1ccc2[nH]c(=O)c(C(c3nnnn3Cc3ccccc3)N3CCc4ccccc43)cc2c1 (centres undefined) | 47 | 74* | 0.5 | 30 | 3
COc1ccc(C(=O)NNc2ccccc2)cc1OC | 22 | 56* | 0.8 | 4 | 44
Cc1nn(Cc2ccccc2)c(Cl)c1/C=C/C(=O)OCC(=O)N(C)C1CCS(=O)(=O)C1 (centres undefined) | 4 | 0 | 1 | 3 | 2
O=C(N/N=C/c1ccc(OCCCF)cc1)c1cc(OCC(F)(F)F)ccc1OCC(F)(F)F | 3 | -7 | 1 | 12 | 19
CCCCC1(C)OC(=O)C(=Cc2c[nH]c3ccccc23)C(=O)O1 (centres undefined) | 4 | 4 | 1 | 3 | -5
COc1ccc2nc(NC(=O)C3CCN(S(=O)(=O)c4cccnc4)CC3)sc2c1 | 14 | 54* | 0.9 | 7 | 2
COCCn1c(NCc2ccco2)nc2c1c(=O)[nH]c(=O)n2C | -6 | -5 | 1.1 | 7 | -8
O=C(C1CCCN(Cc2ccncc2)C1)N1CCc2ccccc2C1 (centres undefined) | 31 | 91* | 0.7 | 6 | -10
COC(=O)c1cc(NC(=O)Nc2cccc(Cl)c2)ccc1Cl | 7 | 71* | 0.9 | 1 | -15
O=C(Cn1c(/C=C/c2ccccc2)nc2ccccc21)Nc1ccc(F)cc1 | -1 | 63* | 1 | -13 | 68*
CC1CCc2c(nc3sc4c(c3c2N)CCCC4)C1 (centres undefined) | 13 | 97* | 0.9 | -14 | 31
COc1cccc(-c2c(C#N)c(N)nc3c2c(=O)nc2sccn23)c1 | 13 | -3 | 0.9 | -1 | -1
O=C(c1ccccc1)c1ccc2nc(-c3ccc(NC(=O)c4ccccc4F)cc3)[nH]c2c1 | -3 | 61* | 1 | 9 | 38
Cc1cccc(NC(=O)CSc2nnc(NC(=O)c3ccc(S(=O)(=O)N4CCOCC4)cc3)s2)c1C | 3 | 87* | 1 | 0 | 1
CC(C)c1ccccc1NC(=S)NCc1ccccc1F | 21 | 20 | 0.8 | -16 | -6
SMILES | Diaphorase inh | L major viab | Diaphorase act | G6PDH counter | WT yeast gro inh
Cn1c(=O)oc2cc(S(=O)(=O)NCc3ccco3)ccc21 | 12 | -10 | 0.9 | -1 | -1
CC(C)c1ccc(NC(=S)N(C)CCc2ccccn2)cc1 | -2 | 3 | 1 | 10 | 74*
CCN(CC)c1ccc(/C=N/O)cc1 | 8 | 20 | 0.9 | 2 | -17
COC(=O)c1ccccc1NC(=O)c1ccc(-c2ccccc2F)o1 | 7 | -2 | 0.9 | 1 | -8
Cc1cccc2cc(CN(CC3CCCO3)C(=S)Nc3ccccc3)c(=O)[nH]c12 (centres undefined) | 22 | 71* | 0.8 | -27 | 10
N#Cc1nc(Cc2cccc3ccccc23)oc1NCc1ccc(F)cc1 | 25 | 11 | 0.8 | -33 | 71*
C=CCn1c(SCC(=O)N2CCc3ccccc3C2)nc2sc(C)c(C)c2c1=O | 18 | 4 | 0.8 | -2 | 16
CCC(C)NCCOCCOc1ccc(Cl)c2ccccc12 (centres undefined) | 9 | 100* | 0.9 | 2 | 53
CCNS(=O)(=O)c1ccc2c(c1)NCC2 | 9 | -1 | 0.9 | 6 | 17
CC12CCC(C(=O)N(NC(=O)c3cc(Cl)ccc3O)C1=O)C2(C)C (centres undefined) | 1 | -6 | 1 | 2 | 16
COCc1c(C(=O)N2CCN(c3ccc(C(F)(F)F)cn3)CC2)oc2ccccc12 | 0 | -5 | 1 | -1 | -6
CCOC(=O)c1nc(Nc2ccc(Nc3ccccc3)cc2)c2ccccc2n1 | 25 | 40 | 0.8 | 2 | 72*
COc1ccc(Cc2nc(C(=O)Nc3ccc(Cl)cc3)cs2)cc1 | 19 | -7 | 0.8 | 0 | 54
COc1ccc(-n2c(C)cc(/C=N/Nc3nc(N4CCOCC4)nc(N4CCOCC4)n3)c2C)cc1 | 19 | 98* | 0.8 | 5 | 14
Cc1cncn1CCc1nc2c3ccccc3nc(SCC(=O)Nc3cccc(Cl)c3)n2n1 | -35 | 100* | 1.3 | 14 | 20
Cc1ccc(S(=O)(=O)Nc2ccc(C(OC(=O)c3ccccc3[N+](=O)[O-])(C(F)(F)F)C(F)(F)F)cc2)cc1 | 20 | 100* | 0.8 | 7 | 86*
Cc1nc(NCCCN2CCOCC2)c2oc3ccccc3c2n1 | -10 | 97* | 1.1 | -2 | 11
CCOC(=O)CSc1cc(CSc2ccccc2)nc(-c2ccccc2)n1 | 9 | 0 | 0.9 | -15 | 31
CCc1ccc(C(C)NC(=O)C2(C)CC2(Br)Br)cc1 (centres undefined) | 11 | 54* | 0.9 | 5 | 5
Cc1ccccc1Cn1c(C(=O)OC(C)C)cc2c1ccn2C | 10 | 30 | 0.9 | 10 | 1
N#CCCN/N=C(\Cc1nc2ccccc2[nH]1)c1ccccc1 | 20 | 3 | 0.8 | -4 | -6
CCc1ccccc1NC(=S)N(CCN1CCCCC1)Cc1ccco1 | 15 | 8 | 0.8 | 5 | -4
Cc1cc(C)c(NC(=S)N(CCCN2CCN(C)CC2)Cc2cccs2)c(C)c1 | 6 | 18 | 0.9 | -4 | 8
